Assay results as given in ChEMBL document CHEMBL3992563, “Piperazines as nootropic agents: New derivatives of the potent cognition-enhancer DM235 carrying hydrophilic substituents” (Bioorg Med Chem, 2017).

How the values were obtained:
Mus musculus [1] = assay: Cognition enhancing effect in ip dosed mouse assessed as reversal of scopolamine-induced amnesia treated 20 mins prior to training session followed by scopolamine challenge immediately after training session by passive avoidance test; assay type: functional; details: read-out: MED
Mus musculus [2] = assay: Cognition enhancing effect in […] mouse assessed as reversal of scopolamine-induced amnesia by measuring difference between training session and retention session time at MED treated 20 mins prior to training session followed by scopolamine challenge immediately after training session by passive avoidance test
[3] = Half life in PBS at 1 uM by LC-MS/MS analysis; assay type: physicochemical
Method in brief: (§1)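 Analyte at 1 µM final in PBS or in plasma from male Sprague-Dawley rats (plasma stored at −80 °C), incubated at 37 °C. Sampled in triplicate at 0, 30, 60 and 120 min, then internal standard added. Quantified by ESI-positive LC-MS/MS in MRM mode (C18 column, formic acid/acetonitrile gradient) against calibration from 0–1.00 µM. Enalapril checked plasma hydrolytic activity; t1/2 extrapolated from concentration-time curves.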

[4] = Half life in Sprague-Dawley rat plasma at 1 uM by LC-MS/MS analysis; assay type: ADME, cell-free; method in brief: as §1
Mus musculus [5] = assay: Toxicity in sc dosed CD-1 albino mouse assessed as effect on motor co-ordination at cognition enhancing MED by rota rod test; assay type: organism-based; details: in vivo
Mus musculus [6] = assay: (§2) Cognition enhancing effect in sc dosed CD-1 albino mouse assessed as reversal of scopolamine-induced amnesia treated 20 mins prior to training session followed by scopolamine challenge immediately after training session by passive avoidance test; assay type: functional; details: CD-1, sc, read-out: MED
Method in brief: (§3)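 Mouse passive-avoidance test using a modified Jarvik–Kopp protocol. Drug in saline with 10% DMSO, given s.c. 20 min before training in a 1:10 dilution series up to 10 mg/kg. Scopolamine 1.5 mg/kg i.p. given right after the punishment/training session. Saline controls got an extra saline injection. Each value is the mean of 12–14 mice; the read-out is minimal effective dose.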

Mus musculus [7] = assay: Toxicity in sc dosed CD-1 albino mouse assessed as gross behavior abnormality at cognition enhancing MED; assay type: organism-based; details: in vivo
Mus musculus [8] = assay: Toxicity in sc dosed CD-1 albino mouse assessed as effect on spontaneous motility at cognition enhancing MED by hole-board test; assay type: organism-based; details: in vivo
Mus musculus [9] = assay: Potency index, ratio of piracetam MED to compound MED for cognition enhancing effect in sc dosed CD-1 albino mouse; assay type: functional
Mus musculus [10] = assay: as §2, with “amnesia by measuring difference between training session and retention session time at MED” for “amnesia”; assay type: functional; method in brief: as §3
[11] = Stability in Sprague-Dawley rat plasma assessed as parent compound remaining at 1 uM after 60 mins by LC-MS/MS analysis; assay type: ADME, cell-free; details: read-out: Stability; method in brief: as §1
Plasma [12] = assay: Drug level in Sprague-Dawley rat plasma treated with (4-Acetyl-1-(4-fluorophenylsulfonyl)piperazin-2-yl)methyl acetate at 1 uM after 60 mins by LC-MS/MS analysis; assay type: ADME, cell-free; details: 1 h; method in brief: as §1
[13] = Stability in Sprague-Dawley rat plasma assessed as parent compound remaining at 1 uM after 2 hrs by LC-MS/MS analysis; assay type: ADME, cell-free; details: read-out: Stability; method in brief: as §1
Plasma [14] = assay: Drug metabolism in Sprague-Dawley rat plasma assessed as 1-(4-(4-Fluorophenylsulfonyl)-2-(hydroxymethyl)piperazin-1-yl)ethanone formation at 1 uM after 60 mins by LC-MS/MS analysis; assay type: ADME, cell-free; details: 1 h; method in brief: as §1
Plasma [15] = assay: Drug level in Sprague-Dawley rat plasma treated with (4-Benzoyl-1-propionylpiperazin-2-yl)methyl acetate at 1 uM after 60 mins by LC-MS/MS analysis; assay type: ADME, cell-free; details: 1 h; method in brief: as §1
Plasma [16] = assay: Drug metabolism in Sprague-Dawley rat plasma assessed as 1-(4-Benzoyl-3-(hydroxymethyl)piperazin-1-yl)propan-1-one formation at 1 uM after 60 mins by LC-MS/MS analysis; assay type: ADME, cell-free; details: 1 h; method in brief: as §1
Plasma [17] = assay: Drug metabolism in Sprague-Dawley rat plasma assessed as 1-(4-(4-Fluorophenylsulfonyl)-3-(hydroxymethyl)piperazin-1-yl)ethanone formation at 1 uM after 60 mins by LC-MS/MS analysis; assay type: ADME, cell-free; details: 1 h; method in brief: as §1
Plasma [18] = assay: Drug level in Sprague-Dawley rat plasma treated with (1-Acetyl-4-(4-fluorophenylsulfonyl)piperazin-2-yl)methyl acetate at 1 uM after 60 mins by LC-MS/MS analysis; assay type: ADME, cell-free; details: 1 h; method in brief: as §1
Plasma [19] = assay: Drug level in Sprague-Dawley rat plasma treated with (1-Benzoyl-4-propionylpiperazin-2-yl)methyl acetate at 1 uM after 60 mins by LC-MS/MS analysis; assay type: ADME, cell-free; details: 1 h; method in brief: as §1
Plasma [20] = assay: Drug metabolism in Sprague-Dawley rat plasma assessed as 1-(4-Benzoyl-2-(hydroxymethyl)piperazin-1-yl)propan-1-one formation at 1 uM after 60 mins by LC-MS/MS analysis; assay type: ADME, cell-free; details: 1 h; method in brief: as §1

SMILES	minimal effective dose (Mus musculus [1]) [mg/kg]	half-life at 1 µM [3] [min]	half-life at 1 µM [4] [min]	Activity (Mus musculus [5])	minimal effective dose (Mus musculus [6]) [mg/kg]	Activity (Mus musculus [7])	Activity (Mus musculus [8])	Ratio (Mus musculus [9])	Time (Mus musculus [10]) [s]	also measured
CC(=O)N1CCN(S(=O)(=O)c2ccc(F)cc2)C(C)C1 (stereo not given)	0.1									Time (Mus musculus [2]): 82.6 s
CC(=O)N1CCN(S(=O)(=O)c2ccc(F)cc2)CC1C (stereo not given)	1									Time (Mus musculus [2]): 83.9 s
CCC(=O)N1CCN(C(=O)c2ccccc2)C(C)C1 (stereo not given)	0.1									Time (Mus musculus [2]): 60.2 s
CCC(=O)N1CCN(C(=O)c2ccccc2)CC1C (stereo not given)	> 10									
CC(=O)N1CCN(S(=O)(=O)c2ccc(F)cc2)CC1	0.01	≥ 240	≥ 240							
COCC1CN(S(=O)(=O)c2ccc(F)cc2)CCN1C(C)=O (stereo not given)		≥ 240	≥ 240	Non-Toxic	> 10	Non-Toxic	Non-Toxic			
CCC(=O)N1CCN(C(=O)c2ccccc2)C(COC)C1 (stereo not given)		≥ 240	≥ 240	Non-Toxic	1	Non-Toxic	Non-Toxic	3 - 300	73.4	
CCC(=O)N1CCN(C(=O)c2ccccc2)[C@H](CO)C1					1				58.8	
CCOC(=O)C1CN(S(=O)(=O)c2ccc(F)cc2)CCN1C(C)=O (stereo not given)		≥ 240	37	Non-Toxic	1	Non-Toxic	Non-Toxic	3 - 300	50.1	remaining at 1 h, 1 µM [11]: < 50%
CCC(=O)N1CCN(C(=O)c2ccccc2)CC1COC (stereo not given)		≥ 240	≥ 240	Non-Toxic	10	Non-Toxic	Non-Toxic	3 - 300	79.7	
CC(=O)N1CCN(S(=O)(=O)c2ccc(F)cc2)C(CO)C1 (stereo not given)		≥ 240	≥ 240	Non-Toxic	1	Non-Toxic	Non-Toxic	3 - 300	66.2	Drug metabolism (Plasma [12]): Metabolite_Detected
CC(=O)OCC1CN(S(=O)(=O)c2ccc(F)cc2)CCN1C(C)=O (stereo not given)		≥ 240	30	Non-Toxic	> 10	Non-Toxic	Non-Toxic			remaining at 2 h, 1 µM [13]: ≤ 10%; Drug metabolism (Plasma [14]): Metabolite_Detected
CC(=O)OC[C@H]1CN(C(C)=O)CCN1S(=O)(=O)c1ccc(F)cc1					1				70.6	
CCC(=O)N1CCN(C(=O)c2ccccc2)CC1CO (stereo not given)		≥ 240	≥ 240	Non-Toxic	10	Non-Toxic	Non-Toxic	3 - 300	72.7	Drug metabolism (Plasma [15]): Metabolite_Detected
COCC1CN(C(C)=O)CCN1S(=O)(=O)c1ccc(F)cc1 (stereo not given)		≥ 240	≥ 240	Non-Toxic	1	Non-Toxic	Non-Toxic	3 - 300	76.5	
CCOC(=O)C1CN(C(=O)CC)CCN1C(=O)c1ccccc1 (stereo not given)		≥ 240	26	Non-Toxic	1	Non-Toxic	Non-Toxic	3 - 300	56.6	remaining at 1 h, 1 µM [11]: < 50%
CCOC(=O)C1CN(C(=O)c2ccccc2)CCN1C(=O)CC (stereo not given)		≥ 240	12	Non-Toxic	1	Non-Toxic	Non-Toxic	3 - 300	51.1	remaining at 1 h, 1 µM [11]: < 50%
CCC(=O)N1CCN(C(=O)c2ccccc2)[C@@H](CO)C1					1				55	
CCC(=O)N1CCN(C(=O)c2ccccc2)C(COC(C)=O)C1 (stereo not given)		≥ 240	100	Non-Toxic	> 10	Non-Toxic	Non-Toxic			remaining at 2 h, 1 µM [13]: 50%; Drug metabolism (Plasma [16]): Metabolite_Detected
CC(=O)OCC1CN(C(C)=O)CCN1S(=O)(=O)c1ccc(F)cc1 (stereo not given)		≥ 240	29	Non-Toxic	0.1	Non-Toxic	Non-Toxic	3 - 300	56.8	remaining at 2 h, 1 µM [13]: ≤ 10%; Drug metabolism (Plasma [17]): Metabolite_Detected
CC(=O)N1CCN(S(=O)(=O)c2ccc(F)cc2)CC1CO (stereo not given)		≥ 240	≥ 240	Non-Toxic	10	Non-Toxic	Non-Toxic	3 - 300	48	Drug metabolism (Plasma [18]): Metabolite_Detected
CC(=O)OC[C@@H]1CN(C(C)=O)CCN1S(=O)(=O)c1ccc(F)cc1					1				64.5	
CCC(=O)N1CCN(C(=O)c2ccccc2)C(CO)C1 (stereo not given)		≥ 240	≥ 240	Non-Toxic	0.1	Non-Toxic	Non-Toxic	3 - 300	52.6	Drug metabolism (Plasma [19]): Metabolite_Detected
CCC(=O)N1CCN(C(=O)c2ccccc2)CC1COC(C)=O (stereo not given)		≥ 240	154	Non-Toxic	1	Non-Toxic	Non-Toxic	3 - 300	62.2	remaining at 2 h, 1 µM [13]: 60%; Drug metabolism (Plasma [20]): Metabolite_Detected
CCOC(=O)C1CN(C(C)=O)CCN1S(=O)(=O)c1ccc(F)cc1 (stereo not given)		≥ 240	21	Non-Toxic	0.1	Non-Toxic	Non-Toxic	3 - 300	55.7	remaining at 1 h, 1 µM [11]: < 50%
CCOC(=O)[C@H](CCc1ccccc1)N[C@@H](C)C(=O)N1CCC[C@H]1C(=O)O [ENALAPRIL]		≥ 240	94							
NC(=O)CN1CCCC1=O [PIRACETAM]	30									Time (Mus musculus [2]): 82.4 s
CC(=O)NC1CCN(S(=O)(=O)c2ccc(F)cc2)CC1 [SAPUNIFIRAM]	0.01									
CCC(=O)N1CCN(C(=O)c2ccccc2)CC1 [SUNIFIRAM]	0.001	≥ 240	≥ 240							
O=C1CCC2CN(S(=O)(=O)c3ccc(F)cc3)CCN12 (stereo not given) [UNIFIRAM]	0.001									
